Legend:
Raji [1] = experiment: Inhibition of 12-O-tetradecanoylphorbol-13-acetate-induced EBV-early antigen activation in human Raji cells assessed as early antigen induction at 1000 molar ratio after 48 hrs by conventional indirect immunofluorescence technique relative to TPA; assay type: cell-based; design: scale not given: the % may be the effect or the level left; details: human gammaherpesvirus 4
Outline: (§1)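 Raji cells (1×10^6/mL, RPMI 1640 plus 10% FCS) were incubated at 37 °C for 48 h in medium with 4 mM n-butyric acid, 32 pmol TPA in DMSO and test compound in DMSO, dosed as mol ratio to TPA. EA was detected by indirect immunofluorescence using high-titer EBV-positive NPC patient sera and FITC anti-human IgG, counting at least 500 cells. Runs were in triplicate. Results are expressed as % of the butyric acid plus TPA control (100%).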

Raji [2] = experiment: Inhibition of 12-O-tetradecanoylphorbol-13-acetate-induced EBV-early antigen activation in human Raji cells assessed as early antigen induction at 500 molar ratio after 48 hrs by conventional indirect immunofluorescence technique relative to TPA; assay type: cell-based; design: scale not given: the % may be the effect or the level left; details: human gammaherpesvirus 4; outline: as §1
Raji [3] = experiment: Inhibition of 12-O-tetradecanoylphorbol-13-acetate-induced EBV-early antigen activation in human Raji cells assessed as early antigen induction at 100 molar ratio after 48 hrs by conventional indirect immunofluorescence technique relative to TPA; assay type: cell-based; design: scale not given: the % may be the effect or the level left; details: human gammaherpesvirus 4; outline: as §1
Raji [4] = experiment: Inhibition of 12-O-tetradecanoylphorbol-13-acetate-induced EBV-early antigen activation in human Raji cells assessed as early antigen induction at 10 molar ratio after 48 hrs by conventional indirect immunofluorescence technique relative to TPA; assay type: cell-based; design: scale not given: the % may be the effect or the level left; details: human gammaherpesvirus 4; outline: as §1
[5] = Cytotoxicity against human Raji cells assessed as cell viability at 1000 molar ratio after 48 hrs by trypan blue staining method; assay type: cell-based; details: read-out: Activity
Outline: (§2)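 Raji cells (1×10^6/mL) in RPMI 1640 with 10% fetal calf serum were incubated 48 h at 37 °C with 4 mM n-butyric acid, 32 pmol TPA in DMSO and test compound in DMSO. Compound doses were set as mol ratio to TPA. Viability was read by Trypan Blue staining 2 days after treatment.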

[6] = Cytotoxicity against human Raji cells assessed as cell viability at 500 molar ratio after 48 hrs by trypan blue staining method; assay type: cell-based; details: read-out: Activity; outline: as §2
[7] = Cytotoxicity against human Raji cells assessed as cell viability at 100 molar ratio after 48 hrs by trypan blue staining method; assay type: cell-based; details: read-out: Activity; outline: as §2
[8] = Cytotoxicity against human Raji cells assessed as cell viability at 10 molar ratio after 48 hrs by trypan blue staining method; assay type: cell-based; details: read-out: Activity; outline: as §2
[9] = Inhibition of 12-O-tetradecanoylphorbol-13-acetate-induced EBV-early antigen activation in human Raji cells assessed per TPA after 48 hrs by conventional indirect immunofluorescence technique; assay type: cell-based, human gammaherpesvirus 4
Outline: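 Raji cells (1×10^6/mL) were treated at 37 °C for 48 h with 4 mM n-butyric acid, 32 pmol TPA and test compound in DMSO. EA-positive cells were scored by indirect immunofluorescence (NPC patient sera, FITC anti-human IgG), at least 500 cells per run, in triplicate. IC50 was given as the compound/TPA mol ratio inhibiting 50% of the TPA-activated positive control.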

Row | SMILES | Activity (Raji [1]) [%] | Activity (Raji [2]) [%] | Activity (Raji [3]) [%] | Activity (Raji [4]) [%] | viability at 48 h, 1000 molar ratio [5] [%] | viability at 48 h, 500 molar ratio [6] [%] | viability at 48 h, 100 molar ratio [7] [%] | viability at 48 h, 10 molar ratio [8] [%] | IC50 [9] [mol ratio/TPA]
1 | CCCCCC(=O)OCC(COC(=O)CCCCC)O[C@@H]1O[C@H](CO)[C@@H](O)[C@H](O)[C@H]1O | 9.3 | 46.8 | 76.9 | 100 | 60 | 70 | 80 | 80 | 327
2 | CCCCCCCCCCCC(=O)OCC(COC(=O)CCCCCCCCCCC)O[C@@H]1O[C@H](CO)[C@@H](O)[C@H](O)[C@H]1O | 13 | 52.4 | 80.5 | 100 | 60 | 70 | 80 | 80 | 402
3 | CCCCCC(=O)OCCO[C@@H]1O[C@H](CO)[C@H](O)[C@H](O)[C@H]1O | 6.7 | 49.5 | 78.5 | 100 | 70 | 80 | 80 | 80 | 350
4 | CCCCCCCCCCCCCCCCCC(=O)OCC(COC(=O)CCCCCCCCCCCCCCCCC)O[C@@H]1O[C@H](CS(=O)(=O)[O-])[C@@H](O)[C@H](O)[C@H]1O.[Na+] | 25.1 | 65.1 | 87.4 | 100 | 50 | 70 | 80 | 80 | 632
5 | CCCCCC(=O)OCC(COC(=O)CCCCC)O[C@@H]1O[C@H](CS(=O)(=O)[O-])[C@@H](O)[C@H](O)[C@H]1O.[Na+] | 20.3 | 60.5 | 84.3 | 100 | 50 | 70 | 80 | 80 | 539
6 | CCCCCCCCCCCC(=O)OCC(COC(=O)CCCCCCCCCCC)O[C@@H]1O[C@H](CS(=O)(=O)[O-])[C@@H](O)[C@H](O)[C@H]1O.[Na+] | 23.4 | 62.6 | 85.2 | 100 | 50 | 70 | 80 | 80 | 581
7 | CCCCCCCCCCCCCCCCCC(=O)OCC(COC(=O)CCCCCCCCCCCCCCCCC)O[C@@H]1O[C@H](CO)[C@@H](O)[C@H](O)[C@H]1O | 16.2 | 57.8 | 82.8 | 100 | 60 | 70 | 80 | 80 | 484
8 | CCCCCC(=O)OC[C@H](CO)O[C@@H]1O[C@H](COC(=O)CCCCC)[C@@H](O)[C@H](O)[C@H]1O | 0 | 15.1 | 34.6 | 71.5 | 70 | 80 | 80 | 80 | 37.3

— ChEMBL document CHEMBL1153509, “2-O-beta-d-glucopyranosyl-sn-glycerol based analogues of sulfoquinovosyldiacylglycerols (SQDG) and their role in inhibiting Epstein-Barr virus early antigen activation” (Bioorg Med Chem, 2009)
